# Shown are actives, neighbours in structure and some others; about 4.1% of the full set was active somewhere.
# APP 5'UTR act: activators of APP 5'UTR luciferase reporter, primary screen, SH-SY5Y cells. activation, % at 2 µM. SH-SY5Y APP 5'UTR luciferase reporter, luminescence; zero percent = DMSO vehicle wells. 190,000 compounds, 1% hits;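 active means activation above a set limit, based on mean plus 3 SD of controls, cut at about 140% in these data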
# FLuc stim CS: FLuc activators, initial screening, artefact control for FLuc-dependent activation tests, biochemical, ATPlite luminescence; Luciferin 4-monooxygenase (Photinus pyralis), P08659; ATPlite luciferase biochemical, 10 min; 0 = ATP-free wells, 1 = DMSO control; activation factor at 10 µM; 200,000 tested, under 10 active;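 active means luciferase activation factor, scaled between plate controls, of at least 2 with compound at 10 µM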
# Target sequence (P08659 whole entry, looked up): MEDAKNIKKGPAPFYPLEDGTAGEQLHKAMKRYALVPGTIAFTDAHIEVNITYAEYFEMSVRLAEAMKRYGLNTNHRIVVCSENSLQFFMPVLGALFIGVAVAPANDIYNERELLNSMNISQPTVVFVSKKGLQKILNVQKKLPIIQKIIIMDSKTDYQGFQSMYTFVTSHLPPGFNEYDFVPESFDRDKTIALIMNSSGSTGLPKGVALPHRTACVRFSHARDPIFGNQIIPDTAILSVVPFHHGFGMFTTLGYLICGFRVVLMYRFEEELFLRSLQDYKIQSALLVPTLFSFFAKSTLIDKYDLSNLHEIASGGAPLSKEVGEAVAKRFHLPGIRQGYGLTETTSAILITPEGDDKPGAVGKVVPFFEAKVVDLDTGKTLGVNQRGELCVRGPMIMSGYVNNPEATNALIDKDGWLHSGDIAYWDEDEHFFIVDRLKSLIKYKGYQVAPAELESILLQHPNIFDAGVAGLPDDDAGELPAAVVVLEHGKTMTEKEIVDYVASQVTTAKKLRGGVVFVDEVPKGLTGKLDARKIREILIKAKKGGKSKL
#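 Material: Luciferase/luciferin reagent mix; Doses: test compounds dosed from 2 mM stocks in 100% DMSO; Schedule: 10 min incubation after luciferase reagent addition, room temperature; Measured by: luminescence from luciferase reaction; Read-out: luminescence gain marking luciferase activators.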
# FLuc inh counter: firefly luciferase enzyme inhibitors, primary screen, artefact control for luciferase-based inhibitor screens, biochemical, luminescence, ATPLite; Luciferin 4-monooxygenase (Photinus pyralis), P08659; 10 min; inhibition, % at 10 µM; 200,000 compounds, 1.5% hits;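 active means inhibition above about 50% when tested at 10 µM, limit read from the data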
# STAT1 act: STAT1 signaling activators, primary screen, cell-based, HTS, luciferase reporter; 200,000 compounds, 2.6% hits; AID 932, 2007; NIH 3T3 STAT1-luciferase reporter, IFN-gamma, luminescence; 100% = IFN-gamma alone, no compound; activation (% of control), % at 5.5 µM;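 active means activation above the screen-wide mean activation plus 3 SD, cut at about 130% in these data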;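 further: raw ratio to IFN-gamma control signal so 100% means no change and 0% no light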
# NF-kB neuron act: activators of NF-kB expression in neurons, primary screen, cell-based, HTS; human neuronal cells, NF-kB reporter expression; active compounds read high; fold change at 12.5 µM; 190,000 compounds, 1.6% hits; in the data active means fold change above about 3.3
# * hit, by the source's call; . = no result shown.
SMILES,APP 5'UTR act,FLuc stim CS,FLuc inh counter,STAT1 act,NF-kB neuron act
CN(C)/C=C/C(=O)c1cnc(-c2ccccn2)s1,66.0,0.7,32.2,129.3*,1.94
CC(=O)N1CCN(S(=O)(=O)c2cccc(C(=O)Nc3nccs3)c2)CC1,-8.6,1,-3.9,130.6*,1.25
COc1ccc(CCNC(=O)NC23CC4CC(CC(C4)C2)C3)cc1,3.1,1,-2.8,104.8,1.45
CCCOc1ccc(OCCN2CCCC(C)C2)cc1 (stereo not drawn),-5.8,1,2.4,100.0,1.12
O=C(CCNC(=O)c1ccccc1)Nc1cccnc1,3.0,1,1.9,102.0,.
COc1ccc(C(=O)Nc2ccc(N3CCN(C(=O)c4ccccc4)CC3)cc2)cc1[N+](=O)[O-],2.9,1,1.3,97.1,1.02
CCOC(=O)c1ccc(NC(=O)Oc2ccccc2)cc1,13.9,1.1,-9.4,106.0,1.27
O=C(Nc1ncc(Cc2cccc(Cl)c2)s1)C1CCCO1 (stereo not drawn),52.1,1,-0.6,117.0,2.24
Cc1ccc(Sc2nc([N+](=O)[O-])nn2C)cc1,-4.6,1,-2.2,99.0,1.01
CC1CCc2nc(NC(=O)C3COc4ccccc4O3)sc2C1 (stereo not drawn),167.8*,0.5,49.4,55.4,1.36
Cc1cnc(NC(=O)C2COc3ccccc3O2)s1 (stereo not drawn),144.1*,0.5,51.9*,106.6,2.62
Cc1ccc(NC(=O)NC(=O)N(C(C)C)S(=O)(=O)c2ccc(C)cc2)cc1,5.6,1,4.3,115.9,1.58
O=C(Nc1ccccc1)C1=C[C@H](c2ccc3c(c2)OCO3)C[C@H](OCc2ccc(CO)cc2)O1,11.9,1,3.6,109.6,0.95
NC(Cc1ccc(Oc2ccc(O)cc2)cc1)C(=O)O (stereo not drawn),-4.5,1,-2.8,94.9,1.11
Cc1nnc(SCC(=O)Nc2ccccc2NC(=O)CSc2nnc(C)s2)s1,8.7,1.1,-5.4,97.5,1.15
Cc1ccc(C(=O)Nc2nc3ccccc3n2CCN2CCCC2)cc1,129.7,0.7,33.4,140.9*,3.05
CC1=CC(C)(C)N(S(=O)(=O)c2ccc(C)cc2)c2cc(C)ccc21,-95.9,1,-3.5,112.6,4.37*
COc1cccc(-c2nc3ccccc3c(=O)o2)c1,-4.2,0.5,52.5*,95.6,1.68
O=C(/C=C\Nc1ccc2c(c1)OCO2)c1cccs1,177.6*,0,96.0*,39.9,6.31*
O=c1[nH][nH]cc1C=Nc1ccccc1O,22.2,1,-1.7,82.2,6.22*
Cc1ccc(O)c(NC(=O)CCC2CCCCC2)c1,63.8,0.6,39.7,112.1,4.12*
Cc1scc(C(=O)N/N=C/c2ccsc2)c1C,69.5,0.2,83.8*,140.1*,4.64*
O=C(CCN1CCOCC1)c1ccc2c(c1)OCCO2,13.7,1.1,-8.9,96.0,1.11
CCOC(=O)N1CCN(C(=O)c2cc(-c3ccc(OCC)cc3)nc3ccccc23)CC1,-78.4,0.1,92.4*,146.1*,3.31*
c1ccc(-c2noc(-c3ccncc3)n2)nc1,103.5,0.7,28.3,123.5,2.01
SMILES,APP 5'UTR act,FLuc stim CS,FLuc inh counter,STAT1 act,NF-kB neuron act
COc1ccc(-c2nc(-c3ccc(Br)o3)no2)cc1,105.5,0.6,38.9,119.2,6.73*
c1ccc(-c2nnc(-c3ccco3)o2)cc1,66.8,0.8,17.5,138.3*,1.72
O=c1cc(CSc2nnnn2-c2ccccc2)[nH]c2[nH]n(-c3ccccc3)c(=O)c12,-8.0,1,-1.2,99.9,0.88
COc1ccc(NC2=C(NCCO)C(=O)c3ccccc3C2=O)cc1,32.1,0.9,6.0,101.1,4.31*
CCOc1ccc(C(=O)Nc2nnn(CC)n2)cc1,64.2,0.4,60.5*,116.0,2.08
CC1=NC(=O)C(N=Nc2ccccc2C)N1c1ccccc1 (stereo not drawn),13.4,.,.,105.9,.
Cc1ccc(Cn2cccc(-c3nc4ccccc4s3)c2=O)cc1,31.5,1,4.8,139.6*,2.63
Cc1ccsc1C1Nc2ccccc2-c2nc3ccccc3n21 (stereo not drawn),34.5,1,0.1,129.1*,1.18
Cc1cc(N/N=C/c2ccccc2O)nc(-c2ccccc2O)n1,-36.2,0.4,60.9*,94.8,0.97
CN1C(=O)/C(=C/c2ccc3c(c2)OCO3)N=C1c1ccccc1,-1.6,0.4,62.5*,98.2,1.24
Nc1ccc2oc(-c3ccccc3Cl)cc(=O)c2c1O,44.5,0.8,21.7,122.4,6.53*
C=CCN=Cc1c(C)[nH]n(-c2ccccc2)c1=O,48.8,1,3.4,126.7,10.8*
CCOc1cccc2cc(-c3csc(NC(=O)CCC(=O)N4CCC(C)CC4)n3)c(=O)oc12,-5.2,1,-4.5,98.4,1.09
COc1ccc(-c2csc(N3C(=O)C4C5c6ccccc6C(c6ccccc65)C4C3=O)n2)cc1 (stereo not drawn),-7.8,1.1,-5.7,93.7,1.01
Cc1ccc(-c2cc(=O)c3cc(F)ccc3[nH]2)cc1,6.1,0.8,19.5,103.7,1.82
Cc1cccnc1NC(=O)C(C)Oc1ccccc1 (stereo not drawn),3.2,1,-2.1,99.1,1.3
COc1cccc(NC(=O)N2CCN(S(C)(=O)=O)CC2)c1,10.2,1.1,-6.6,97.1,1.24
O=C(O)c1cccc(-c2nnn(Cc3ccccc3Cl)n2)c1,21.5,0.9,14.1,67.3,4.25*
Cc1ccsc1/C=N/N1CCN(Cc2ccccc2)CC1,0.8,1,1.8,103.6,1.72
CCCC(=O)Nc1nc2ccc(OCC)cc2s1,94.7,0.8,15.4,149.6*,4.34*
CC(=O)Nc1ccc2oc(-c3ccccc3)nc2c1,125.8,0.3,69.9*,150.1*,7.64*
O=[N+]([O-])c1cccc(S(=O)(=O)NCCCN2CCOCC2)c1,9.5,1,-2.1,99.4,1.13
O=C1c2ccccc2C(=O)N1Cc1cnc(N2CCN(c3ccccc3)CC2)s1,-7.4,1,-3.1,103.7,1.14
Cc1nc2cc(-c3ccsc3-n3c(C)ccc3C)[nH]n2c(=O)c1Cl,-1.9,1.1,-8.7,107.9,1.34
Cc1ccc(NC(=O)c2csnn2)c(C)c1,15.8,1,-4.2,100.2,1.74
CN(C(=O)/C=C/c1cnc2ccccc2c1)C1CCCCC1,275.2*,0.4,62.5*,105.2,3.9*
O=C(/C=C/c1cccs1)c1ccc(Br)cc1,9.7,0.4,60.7*,104.6,2.32
COCC(=O)Nc1ccc(OCc2ccccc2)cc1,22.4,0.8,17.3,130.8*,1.74
